From PubChem
SENP8 block-1 = SENP8 (human) protease inhibition; Q96LD8; recombinant SENP8, Nedd8 substrate fluorescence; inhibition, % at 20 µM; actives 0.64% (n = 360,000); in the data active = inhibition mostly above about 40%, no sharp cut-off; inactive = mostly below about 27%
SENP8 block-2 = blocks the human protease SENP8. Q96LD8. actives 1.2% (n = 330,000). purified SENP8, Z-RLRGG-aminoluciferin cleavage, luminescence. inhibition, % at 10 µM. AID 2540; in the data active = inhibition above about 50%
UCH37 DUB inh = blocks the human deubiquitinase UCH37 | actives 0.33% (n = 330,000) | Q9Y5K5 | purified proteasome/UCH37, Ub-AMC cleavage fluorescence | inhibition, % (no concentration beside the values);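 active = mean inhibition over replicate wells above about 20%, limit read from the data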
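Test system – human UCH37 enzyme supplied as purified proteasome complex · Incubation – 30 min preincubation with enzyme, 25 min cleavage at room temperature · Detection – AMC fluorescence from Ub-AMC cleavage, excitation 355 nm, emission 460 nm · Benchmarks – no-proteasome wells (full inhibition) and compound-free wells (no inhibition)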
SENP1 inh = inhibitors of human SENP1 SUMO protease catalytic domain | Q9P0U3 | recombinant SENP1 catalytic domain, CyPet-SUMO1-YPet FRET cleavage | inhibition, % at 10 µM | actives 0.21% (n = 360,000) | AID 624204;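 active = inhibition at least 30% at 10 µM, raw YFP signal under a set limit, fluorescence ratio 0.5 to 1.5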
Target sequence (Q9P0U3 419-644 limits assumed): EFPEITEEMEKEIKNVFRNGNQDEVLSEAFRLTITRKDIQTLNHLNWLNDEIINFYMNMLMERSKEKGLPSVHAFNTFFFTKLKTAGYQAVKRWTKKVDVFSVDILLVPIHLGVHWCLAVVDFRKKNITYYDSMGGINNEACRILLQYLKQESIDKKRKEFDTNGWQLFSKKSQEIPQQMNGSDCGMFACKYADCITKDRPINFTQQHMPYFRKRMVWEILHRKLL
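Compound: 10 µM single point, 0.5% DMSO; Test system: hSENP1 catalytic domain, recombinant; Timing: 50 min reaction at room temperature; Technique: FRET, CFP and YFP emission; Control set: no-enzyme wells low, DMSO-plus-enzyme wells high control.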
SENP7 inh = blocks the human protease SENP7; Q9BQF6; recombinant SENP7, Z-RLRGG-aminoluciferin luminescence, 40 min; inhibition, % at 5 µM; actives 1.5% (n = 330,000);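 active = inhibition above about 50% at the single test dose, limit read from the data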
Target sequence (Q9BQF6 706-1050 limits assumed): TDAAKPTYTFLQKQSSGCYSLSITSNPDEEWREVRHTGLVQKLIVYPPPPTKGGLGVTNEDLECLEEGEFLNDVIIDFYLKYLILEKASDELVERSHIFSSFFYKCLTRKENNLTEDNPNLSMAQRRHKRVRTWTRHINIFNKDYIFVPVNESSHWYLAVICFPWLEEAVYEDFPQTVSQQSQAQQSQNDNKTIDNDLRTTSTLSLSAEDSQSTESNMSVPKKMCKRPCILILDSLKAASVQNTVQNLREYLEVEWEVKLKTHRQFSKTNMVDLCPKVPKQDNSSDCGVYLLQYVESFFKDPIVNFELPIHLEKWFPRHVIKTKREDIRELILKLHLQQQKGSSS
SENP6 inh = inhibitors of human SENP6 protease; Q9GZR1; Recombinant SENP6 catalytic domain, aminoluciferin luminescence; inhibition, % at 10 µM; actives 1.8% (n = 330,000);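 active = inhibition above about 50% at the single tested dose, limit read from the data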
SENP8 confirm = human SENP8 inhibition, confirmed. AID 488912. actives 40% (n = 6,200). shares compounds with SENP7 inh. inhibition, % at 12.5 µM. Recombinant SENP8, Z-RLRGG-aminoluciferin luminescence, 60 min;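 active = mean inhibition across replicates above about 50%, limit read from the data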
SENP6 conf = human SENP6 inhibition, confirmed | actives 58% (n = 6,200) | inhibition, % at 12.5 µM | shares compounds with SENP7 inh | AID 488915 | recombinant SENP6, Z-RLRGG-aminoluciferin luminescence
SENP7 confirm = human SENP7 inhibition, confirmed | shares compounds with SENP7 inh | recombinant SENP7, Z-RLRGG-aminoluciferin luminescence, 40 min | inhibition, % at 12.5 µM | actives 69% (n = 6,200)
Casp3 select = caspase-3 inhibition (SENP selectivity assay); purified caspase-3, Z-DEVD-aminoluciferin luminescence, 60 min; shares compounds with SENP7 inh; AID 488918; actives 60% (n = 6,200); inhibition, % at 12.5 µM;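 active = mean inhibition above about 50%, limit read from the data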
Luc interf = luminescence interference (SENP counter-screen) | shares compounds with SENP7 inh | Pre-incubated SENP8/Z-RLRGG-aminoluciferin, luciferase luminescence interference | inhibition, % at 12.5 µM | actives 39% (n = 6,200) | AID 488919;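 active = mean inhibition above about 50% when retested at one dose, limit read from the data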
Of the large screens only hits and unclear results are named; the others gave an inactive call (follow-up assays come after a bar, where shown). Rows were chosen to be rich in hits. Some 2.6% of all compounds tested hit in one or more screens of this group.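 The calls were made as follows, unless noted: active = mean inhibition above about 50% in the one-dose retest (limit read from the data); inactive = the rest.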

Cc1nn(-c2ccccc2)c(Cl)c1C=NNC(=O)CNc1n[nH]c(=O)[nH]c1=O	none (no result: SENP8 block-1, SENP8 block-2, SENP1 inh, SENP7 inh, SENP6 inh)
CCOC(=O)Nc1ccc(NCc2ccc(F)cc2)nc1N	SENP8 block-2 58, SENP6 inh 68 | SENP8 confirm inactive | SENP6 conf inactive | SENP7 confirm inactive | Casp3 select inactive | Luc interf inactive
O=C(Nc1ccc(Cl)cc1Cl)c1ccc2c(c1)OCCO2	SENP8 block-2 89.8, SENP7 inh 92.4, SENP6 inh 92.8 | SENP8 confirm 65.8 | SENP6 conf 84.5 | SENP7 confirm 95.0 | Casp3 select 88.1 | Luc interf inactive
CCCN1CCN(CCCNC(=S)Nc2ccc3nc(N4CCN(CC)CC4)cc(C)c3c2)CC1	SENP6 inh 89 | SENP8 confirm inactive | SENP6 conf inactive | SENP7 confirm inactive | Casp3 select inactive | Luc interf inactive
O=C(c1ccc(-c2nc3ccccc3s2)s1)N1CCOCC1	SENP8 block-2 94, SENP7 inh 96, SENP6 inh 97 (no result: SENP8 block-1, SENP1 inh) | SENP8 confirm 91 | SENP6 conf 97 | SENP7 confirm 101 | Casp3 select 96 | Luc interf 69
CCCCN1CC2([N+](=O)[O-])C=CC(=O)C([N+](=O)[O-])(C1)C2CC(=O)c1ccccc1 (stereo not drawn)	SENP6 inh 87.5 | SENP8 confirm inactive | SENP6 conf inactive | SENP7 confirm inactive | Casp3 select inactive | Luc interf inactive
COc1ccc(Br)cc1-c1noc(-c2ccccc2F)n1	none
CCCc1cc(=O)n2c([nH]c3ccccc32)c1C#N	SENP6 inh 51 | SENP8 confirm inactive | SENP6 conf inactive | SENP7 confirm 51 | Casp3 select 53 | Luc interf inactive
O=C(CSc1cccc[n+]1[O-])Nc1cc(Cl)ccc1[N+](=O)[O-]	none
O=C(O)c1cc(N=Nc2c(O)[nH]c3ccc([N+](=O)[O-])cc23)ccc1Cl	SENP8 block-2 64.8, SENP6 inh 54.2 | SENP8 confirm inactive | SENP6 conf inactive | SENP7 confirm inactive | Casp3 select inactive | Luc interf inactive
Cc1ccc(C=NNC(=O)C2(O)c3ccccc3-c3ccccc32)o1	none (no result: SENP8 block-1, SENP8 block-2, SENP1 inh, SENP7 inh, SENP6 inh)
O=C1C(c2ccccc2)=[N+]([O-])c2ccccc21	SENP6 inh 64 | SENP8 confirm 55 | SENP6 conf 69 | SENP7 confirm 75 | Casp3 select 61 | Luc interf inactive
C=CCOc1cccc(/C=C/c2nc3ccccc3c(=O)[nH]2)c1	SENP7 inh 82 | SENP8 confirm inactive | SENP6 conf inactive | SENP7 confirm inactive | Casp3 select inactive | Luc interf inactive
O=C(NN=Cc1ccccc1Br)c1ccc(CSc2cccc3cccnc23)cc1	none (no result: SENP8 block-1, SENP8 block-2, SENP1 inh, SENP7 inh, SENP6 inh)
COC(=O)c1ccc(-c2nc(-c3cccs3)no2)cc1	SENP8 block-2 87, SENP7 inh 98, SENP6 inh 92 | SENP8 confirm 78 | SENP6 conf 88 | SENP7 confirm 89 | Casp3 select 88 | Luc interf inactive
O=C1c2ccccc2S(=O)(=O)c2cc(N3CCOCC3)ccc21	SENP7 inh 69, SENP6 inh 62 | SENP8 confirm inactive | SENP6 conf inactive | SENP7 confirm inactive | Casp3 select inactive | Luc interf inactive
COc1ccc(C(C)=NNC(=O)CNC(=O)c2cccnc2)cc1	none (no result: SENP8 block-1, SENP8 block-2, SENP1 inh, SENP7 inh, SENP6 inh)
O=C(NN1C(=O)C2C3C=CC(C3)C2C1=O)c1ccccc1 (stereo not drawn)	none
Cc1cc(C)c(NC(=O)C2CCCCN2C)c(C)c1 (stereo not drawn)	SENP7 inh 80 | SENP8 confirm inactive | SENP6 conf inactive | SENP7 confirm inactive | Casp3 select inactive | Luc interf inactive
Cc1ccc2nc(-c3cccnc3SCC(=O)N3c4ccccc4CC3C)[nH]c2c1 (stereo not drawn)	SENP6 inh 55 | SENP8 confirm inactive | SENP6 conf inactive | SENP7 confirm 70 | Casp3 select inactive | Luc interf inactive
O=C(Nc1ccc2c(c1)OCCO2)c1ccc2nccnc2c1	SENP6 inh 53.3 | SENP8 confirm 50.5 | SENP6 conf inactive | SENP7 confirm 81.9 | Casp3 select 80.3 | Luc interf 59.5
O=C(O)COc1ccccc1C=NNC(=O)CSc1nnc(SCc2ccccc2)s1	none (no result: SENP8 block-1, SENP8 block-2, SENP1 inh, SENP7 inh, SENP6 inh)
Cc1ccc(OCc2nc(-c3ccccn3)no2)cc1	SENP7 inh 60.2 | SENP8 confirm inactive | SENP6 conf inactive | SENP7 confirm 80.5 | Casp3 select 70.9 | Luc interf inactive
O=S(=O)(NN=Cc1cn(Cc2ccccc2)c2ccccc12)c1ccccc1	none (no result: SENP8 block-1, SENP8 block-2, SENP1 inh, SENP7 inh, SENP6 inh)
O=c1[nH]c(NN=Cc2cc3c(cc2[N+](=O)[O-])OCO3)nc2ccccc12	none (no result: SENP8 block-1, SENP8 block-2, SENP1 inh, SENP7 inh, SENP6 inh)
Oc1ccc(-c2csc(-c3ccccc3)n2)cc1O	SENP6 inh 54.0 | SENP8 confirm 60.4 | SENP6 conf 55.6 | SENP7 confirm 73.0 | Casp3 select inactive | Luc interf 68.3
O=C(O)COc1ccccc1C=NNC(=O)CN1CCN(Cc2ccccc2Cl)CC1	none (no result: SENP8 block-1, SENP8 block-2, SENP1 inh, SENP7 inh, SENP6 inh)
O=C(CNc1ccccc1Cl)NN=C1CCCc2ccccc21	none (no result: SENP8 block-1, SENP8 block-2, SENP1 inh, SENP7 inh, SENP6 inh)
Clc1ccc(OCc2nc(-c3ccc(Br)o3)no2)cc1	none
CN(O)C=NC(=S)Nc1ccc(Cl)cc1Cl	none (no result: SENP8 block-1, SENP8 block-2, SENP1 inh, SENP7 inh, SENP6 inh)
ON=Cc1cc(Br)cs1	none (no result: SENP8 block-1, SENP8 block-2, SENP1 inh, SENP7 inh, SENP6 inh)
CN1/C(=C\C(=O)C[n+]2cccc(Br)c2)C(C)(C)c2ccccc21	none
CCc1ccc(NC(=O)/C(C#N)=C/c2cc3ccc(C)cc3nc2N2CCOCC2)cc1	none
COc1cccc(-c2nc(-c3ccccn3)no2)c1	SENP8 block-2 92, SENP7 inh 97, SENP6 inh 97 (no result: SENP8 block-1, SENP1 inh) | SENP8 confirm 95 | SENP6 conf 98 | SENP7 confirm 103 | Casp3 select 98 | Luc interf 96
CC(CC(=O)C(F)(F)F)=NNC(=O)/C(C#N)=C/N(C)C	none (no result: SENP8 block-1, SENP8 block-2, SENP1 inh, SENP7 inh, SENP6 inh)
